# Results as given in PubChem BioAssay AID652186 (Vanderbilt Specialized Chemistry Center, 2013).
# Activity calls are given as the source filed them. The rule behind the calls is not given here.
# Molecular target: Metabotropic glutamate receptor 8 (Rattus norvegicus) (UniProt P70579)
# Assay: mGlu8 modulation of glutamate calcium response, selectivity assay for mGlu5 silent allosteric modulator project, cell-based, rat, HEK293A, Galpha15, Fluo4 calcium (AID 652186)
# Settings: HEK293A rmGlu8+Galpha15, glutamate CRC
# How it was run: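 Schedule: dye loading 60 min at 37°C, compound 20 s, glutamate 80 s / System: HEK293 cells expressing rat mGlu8 plus Galpha15 / Medium: HBSS, HEPES and probenecid buffer, pH 7.4 / Detection: Fluo4 calcium fluorescence / Dosing: compound at 10 µM, 1% DMSO / Probe or stimulus: glutamate, 9 concentrations, 10 nM–1 mM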
# Metabotropic glutamate receptor 8 (Rattus norvegicus), sequence (P70579 whole entry, looked up): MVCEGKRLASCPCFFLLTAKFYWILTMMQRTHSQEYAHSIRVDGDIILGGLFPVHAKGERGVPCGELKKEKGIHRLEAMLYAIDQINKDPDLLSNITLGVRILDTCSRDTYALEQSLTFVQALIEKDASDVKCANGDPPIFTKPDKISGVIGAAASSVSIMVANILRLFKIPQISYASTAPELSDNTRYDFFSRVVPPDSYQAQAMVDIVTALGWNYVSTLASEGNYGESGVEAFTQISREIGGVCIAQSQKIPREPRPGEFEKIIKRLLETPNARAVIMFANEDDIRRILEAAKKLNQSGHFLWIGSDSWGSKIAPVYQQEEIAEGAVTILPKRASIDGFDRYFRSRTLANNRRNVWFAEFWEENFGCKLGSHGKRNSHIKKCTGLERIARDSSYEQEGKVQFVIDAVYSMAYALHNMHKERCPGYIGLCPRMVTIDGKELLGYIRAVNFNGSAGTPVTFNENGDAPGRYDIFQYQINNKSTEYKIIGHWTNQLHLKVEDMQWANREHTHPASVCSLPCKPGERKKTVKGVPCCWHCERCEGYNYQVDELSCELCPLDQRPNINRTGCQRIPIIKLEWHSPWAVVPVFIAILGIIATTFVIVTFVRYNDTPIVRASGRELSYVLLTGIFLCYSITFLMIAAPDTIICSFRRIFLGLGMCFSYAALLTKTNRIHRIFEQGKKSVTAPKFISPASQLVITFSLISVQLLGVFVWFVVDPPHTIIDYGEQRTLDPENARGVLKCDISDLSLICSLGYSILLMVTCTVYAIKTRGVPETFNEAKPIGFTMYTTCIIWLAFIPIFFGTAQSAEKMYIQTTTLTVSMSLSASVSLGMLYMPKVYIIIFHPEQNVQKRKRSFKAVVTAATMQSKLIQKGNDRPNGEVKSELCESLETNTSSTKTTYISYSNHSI
smiles,measurement,value
O=C(c1ccc(C#Cc2cccc(F)c2)cn1)N1CC2CC2C1 (stereo unspecified),glutamate EC50 in presence of 10 uM compound (vehicle ~3 uM),inactive
